Among the data in the RNAGym collection of RNA variant scans (doi:10.1126/science.aae0568) are yeast fitness values, retold here.

This sample holds only a part of the variants without activity. A value given as a limit tells only on which side of the number the result lay.

B1: tRNA (parent)
chain: GUUCCGUUGGCGUAAUGGUAACGCGUCUCCCUCCUAAGGAGAAGACUGCGGGUUCGAGUCCCGUACGGAACG

The data set covers variants of B1. Put plainly: yeast fitness relative to wild type (ratio to wild type); higher = fitter; tRNA-Arg(CCU), competitive growth, 37 C, YPD. An outline of the steps:
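The tRNA-Arg(CCU) gene variants were made by chemical synthesis with a 3% per-site mutation rate at 69 sites and inserted at the native genomic locus of Saccharomyces cerevisiae. After pooling, the strains were competed in YPD at 37°C for 24 hours in six parallel replicates. Gene amplicons from the start population and each end population were read by 100-nucleotide paired-end sequencing, and Darwinian fitness relative to wild type was taken from genotype frequency changes. Genotypes needed ≥ 100 starting reads, and estimates < 0.5 were set to 0.5.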
For G41C U59A C61A C66U G68C, the yeast fitness was at most 0.5.

As to G41A C49A C66A, the yeast fitness was at most 0.5.

As for G41A U64C A65C, the yeast fitness was at most 0.5.

Turning to G41A C61G C66U, the yeast fitness was at most 0.5.

For G41C A42G, the yeast fitness worked out at 0.804.

In the case of G41C C60G G68A, the yeast fitness was at most 0.5.

Regarding A40U U54A A70U, the yeast fitness turned out to be 0.548.

Turning to G41A C60G A70G, the yeast fitness is 0.542.

Take G41C A42G G51A G68C: the yeast fitness was at most 0.5.

On to A40U G58A, for which the yeast fitness came out at 0.92.

As for A42C A43C, the yeast fitness stood at 1.02.

Regarding A42C A43U, the yeast fitness is 0.779.

Turning to A42C A43G, the yeast fitness was determined as 0.885.

With A42C A43C A69U, the yeast fitness was determined as 0.819.

Regarding G41C A70C, the yeast fitness is 0.858.

For the variant G41C A70G, the yeast fitness was determined as 0.829.

In the case of G41C A70U, the yeast fitness came out at 0.88.

In the case of G41C, the yeast fitness was found to be 0.967.

Regarding G41U, the yeast fitness came out at 0.988.

Take G41A: the yeast fitness worked out at 1.

Turning to G41C C55U G67C, the yeast fitness was at most 0.5.

With G41C A43G U54A, the yeast fitness was 0.564.

With G41A C60G C61G C62U, the yeast fitness was determined as 0.682.

Consider G41A U54C, for which the yeast fitness turned out to be 0.814.

Consider G41C C61A, for which the yeast fitness amounted to 0.593.

With G41C C61U, the yeast fitness turned out to be 0.857.

On to G41A G63A A70C, for which the yeast fitness amounted to 0.753.

In the case of G41C C55G, the yeast fitness was 0.621.

G41C G51A: the yeast fitness is 0.844.

With G41A G48A, the yeast fitness worked out at 0.944.

G41C C62U: the yeast fitness was determined as 0.802.

G41A U47A G48C: the yeast fitness was 0.6.

As to G41A A42U U59G, the yeast fitness was at most 0.5.

Consider G41A G51A, for which the yeast fitness worked out at 0.664.

Consider G41A G51C, for which the yeast fitness was at most 0.5.

Consider G41C C55A C66U A69C, for which the yeast fitness is at most 0.5.

In the case of G41C G50C C60U, the yeast fitness was at most 0.5.

For the variant G41C U47C, the yeast fitness was found to be 0.937.

On to G41C U47A, for which the yeast fitness is 0.654.

In the case of G41A U47C C61G C62U, the yeast fitness was at most 0.5.

As to G41A A45U G56C, the yeast fitness turned out to be 0.546.

As to G41C U54G, the yeast fitness is at most 0.5.

With G41C U54C, the yeast fitness turned out to be 0.889.

Turning to G41A C46A U47C, the yeast fitness came out at 1.06.

For G41A A43C, the yeast fitness was 0.843.

With G41A A43U, the yeast fitness came to 0.788.

Turning to G41U G52C, the yeast fitness turned out to be 0.584.

For the variant A42C A43C C49U A70C, the yeast fitness came to 0.585.

A42C A43G G63A: the yeast fitness came to 0.599.

With G41A C60G A65G G68A, the yeast fitness is at most 0.5.

Turning to G41C G48A C66A, the yeast fitness amounted to 0.583.

As for G41C A45U C55U, the yeast fitness was at most 0.5.

A40U G63C U64C: the yeast fitness is 0.53.

Take G41C C46A C62G: the yeast fitness came out at 0.551.

G41A C60G A65G: the yeast fitness is 0.62.

For G41C C60U G67A, the yeast fitness is at most 0.5.

Take G41A U53C: the yeast fitness worked out at 0.626.

For A42C A65U C66U, the yeast fitness came to 0.558.

As to G41A U47C U53A, the yeast fitness is at most 0.5.

Take G41A A65G: the yeast fitness turned out to be 0.934.

Regarding G41A A65U, the yeast fitness was 0.722.

For the variant G41A A43C C66U, the yeast fitness amounted to 0.517.

For G41C A69U, the yeast fitness was 0.813.

In the case of G41C A69C, the yeast fitness amounted to 0.858.

For G41A G51A A70C, the yeast fitness amounted to 0.542.

As to G41C G63A, the yeast fitness came out at 0.852.

As to G41C G63C, the yeast fitness amounted to 0.727.

Turning to A40U U47A G58C, the yeast fitness was 0.579.

Regarding A40U U47A G58A, the yeast fitness was at most 0.5.

Consider G41U C66U, for which the yeast fitness came out at 0.845.

G41C C66U: the yeast fitness came to 0.83.

On to G41A C49A G50C G68C, for which the yeast fitness was at most 0.5.

On to G41C G50A, for which the yeast fitness was 0.703.

In the case of G41C G50C, the yeast fitness turned out to be 0.695.

For the variant G41A C60A, the yeast fitness is 0.667.

As for G41A G52C, the yeast fitness is 0.542.

With G41A G52A, the yeast fitness was 0.79.

A40U G52A: the yeast fitness was determined as 0.704.

G41C A65G: the yeast fitness stood at 0.905.

Turning to G41C A65U, the yeast fitness was 0.858.

For G41C A42U U64C, the yeast fitness turned out to be 0.82.

With G41A C60A U64A, the yeast fitness is at most 0.5.

In the case of G41A G63C C66A, the yeast fitness is at most 0.5.

In the case of G41A A69U, the yeast fitness was determined as 0.914.

With G41A A69C, the yeast fitness was 0.801.

As to G41A C66G, the yeast fitness was 0.625.

Consider A42C A43G C55G G68C, for which the yeast fitness was at most 0.5.

Take G41C G58A: the yeast fitness came out at 0.948.

For the variant G41C G58C, the yeast fitness worked out at 0.762.

Consider G41A C49G A65G, for which the yeast fitness stood at 0.546.

For G41C C62A G68C, the yeast fitness was at most 0.5.

Take G41C C46A: the yeast fitness was 0.982.

As to A42C A43C C60G C61G C62U, the yeast fitness was at most 0.5.

Take A40U U47C: the yeast fitness was 0.869.

Regarding G41A U59A, the yeast fitness is 0.826.

On to G41A U59G, for which the yeast fitness turned out to be 0.822.

With A42C A45C G52C A69U, the yeast fitness is at most 0.5.

With A42C A45C, the yeast fitness was determined as 0.854.

For the variant G41A U47C C62U, the yeast fitness is at most 0.5.

G41A A43U G63A: the yeast fitness is at most 0.5.

Take G41A U59A A65C G67U: the yeast fitness is at most 0.5.

With G41A C55U, the yeast fitness is 0.885.

For G41A C55G, the yeast fitness was found to be 0.605.

G41C C55A A69C: the yeast fitness worked out at 0.529.

Consider A42C A45C G48A G58A C61U A70G, for which the yeast fitness is at most 0.5.

For the variant A40U U59C, the yeast fitness is 0.913.

Turning to A40U U59G, the yeast fitness turned out to be 0.815.

As for G41C A45U G67C, the yeast fitness is 0.607.

Take G41A A65G A70G: the yeast fitness was determined as 0.63.

As for A40U G67C, the yeast fitness turned out to be 0.755.

With G41A G58C, the yeast fitness turned out to be 0.929.

With A42C C46G A65U G67C, the yeast fitness is at most 0.5.

A40U G51A: the yeast fitness turned out to be 0.777.

For G41A U64C, the yeast fitness worked out at 1.07.

As to G41C C61U G67A, the yeast fitness is at most 0.5.

In the case of G41A A57G, the yeast fitness was found to be 0.828.

In the case of G41A A57U, the yeast fitness was determined as 0.759.

G41A U47G: the yeast fitness worked out at 0.655.

Regarding G41A U47A A70G, the yeast fitness came to 0.571.

With G41A A43G C60G A65G, the yeast fitness worked out at 0.571.

On to A40U G68C, for which the yeast fitness was found to be 0.741.

As for G41A C49U C60G A65G, the yeast fitness worked out at 0.635.

Regarding A42C A69C, the yeast fitness was 0.939.

A42C A57G: the yeast fitness worked out at 0.749.

Turning to A40U U47C C66A, the yeast fitness turned out to be 0.611.

As for A42C A70G, the yeast fitness turned out to be 0.87.

Turning to A42C A70C, the yeast fitness worked out at 1.02.

Turning to A40U U54C A70U, the yeast fitness is 0.695.

Turning to G41A G44C, the yeast fitness was 0.671.

In the case of G41A C46U C49A, the yeast fitness is at most 0.5.

Take G41A G51A C60G A65G: the yeast fitness was at most 0.5.

On to A40U G56A, for which the yeast fitness came to 0.843.

Turning to A42C A65U, the yeast fitness was found to be 0.784.

On to A42C A65C, for which the yeast fitness was 0.942.

As for A42C A65G, the yeast fitness came to 0.922.

G41A C55A U59A: the yeast fitness worked out at 0.613.

In the case of G41C G56A A65G C66U, the yeast fitness was at most 0.5.

Turning to A42C A43C A65G, the yeast fitness stood at 1.09.

As to G41A A42C G50C, the yeast fitness was 0.622.

Consider G41U A69U, for which the yeast fitness came to 0.845.

As to G41A G67A, the yeast fitness was 0.663.

Consider G41A C60G C62A A65G, for which the yeast fitness is at most 0.5.

As to G41A G68C, the yeast fitness came to 0.775.

With G41A U53A C61A G68C, the yeast fitness stood at 0.584.

Take G41A G56C G63A U64C G67C: the yeast fitness was at most 0.5.

Consider G41U G51C, for which the yeast fitness came to 0.565.

Consider G41C U59C, for which the yeast fitness came to 0.933.

In the case of G41A A70G, the yeast fitness turned out to be 0.924.

G41A A57C C62A: the yeast fitness was at most 0.5.

Take G41A A42C G50C A70G: the yeast fitness came out at 0.621.

G41C C49G: the yeast fitness came out at 0.702.

As for G41C C49U, the yeast fitness is 0.894.

Consider G41C C55G C66G, for which the yeast fitness was at most 0.5.

Take G41A A45U: the yeast fitness is 1.01.

A42C A57G C61U: the yeast fitness was at most 0.5.

Consider A42C A57U C61U, for which the yeast fitness is at most 0.5.

As to G41C U64C, the yeast fitness was determined as 0.896.

Consider G41C U64A, for which the yeast fitness was 0.67.

As to G41A C61G, the yeast fitness is 0.685.

For the variant G41C A43U, the yeast fitness stood at 0.957.

G41C A43G: the yeast fitness was determined as 0.898.

As to G41C A45U, the yeast fitness amounted to 0.778.

For G41C A45G, the yeast fitness stood at 0.778.

In the case of G41A C49A, the yeast fitness is 0.663.

Turning to G41A C49U, the yeast fitness was 0.921.

With G41A C49G, the yeast fitness was found to be 0.655.

G41A G50A: the yeast fitness was 0.807.
